Test results published in ChEMBL document CHEMBL5046272, “Discovery of Potent, Selective, and In Vivo Efficacious AKT Kinase Protein Degraders via Structure-Activity Relationship Studies” (J Med Chem, 2022).
Calls of active or inactive are those of the source. The calls are words filed in the database; no cut-off is given here.

Assays:
BT-474 = assay: Inhibition of colony formation in human BT-474 cells at 0.1 to 10 uM incubated for 14 days by replacing culture medium for every 2 days by crystal violet staining based assay; type: functional, cell-based; settings: dose 0.1-10 µM, time 14.0 day
Procedure, shortened: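 BT474 cells cultured 14 days with compound. Medium plus compound was replaced every 2 days. Viable cells were then stained with 0.5% crystal violet.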

PC-3 = assay: Antiproliferative activity against human PC-3 cells assessed as inhibition of cell growth measured after 5 days by IncuCyte zoom live cell analysis; type: functional; settings: PC-3, 120 h, time 5 day
Procedure, shortened: (§1)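 Cells grown in DMEM with 10% FBS at 37 °C, 5% CO₂. Seeded at 1–3 × 10³ cells/well in triplicate with serial compound dilutions for 5 days. Growth was taken as confluence from IncuCyte phase-contrast images of live cells. Three independent experiments.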

MDA-MB-468 = assay: Antiproliferative activity against human MDA-MB-468 cells assessed as cell growth by measured after 5 days by IncuCyte zoom live cell analysis; type: functional; settings: MDA-MB-468, 120 h, time 5 day; procedure, shortened: as §1
[1] = Cmax in Swiss albino mouse at 75 mg/kg, ip administered as single dose measured upto 12 hrs by LC-MS/MS analysis; type: ADME, organism-based; design: route intraperitoneal, dose 75 mg/kg, time <=12; settings: in vivo
Procedure, shortened: (§2)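 Male Swiss Albino mice, single IP dose of HCl salt in 5% DMA/5% Solutol HS-15/90% normal saline. Plasma (~60 μL) drawn from three mice per time point at 0.5, 1, 2, 4, 8 and 12 h. Samples were held below −70 °C and quantified by LC–MS/MS (LLOQ 10.18 ng/mL). Parameters come from non-compartmental analysis of mean concentrations.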

[2] = Tmax in Swiss albino mouse at 75 mg/kg, ip administered as single dose measured upto 12 hrs by LC-MS/MS analysis; type: ADME, organism-based; settings: in vivo; procedure, shortened: as §2
[3] = Drug exposure in Swiss albino mouse plasma at 75 mg/kg, ip administered as single dose measured upto 12 hrs by LC-MS/MS analysis; type: ADME, organism-based; settings: in vivo; procedure, shortened: as §2
[4] = AUC in Swiss albino mouse at 75 mg/kg, ip administered as single dose measured upto 12 hrs post injection by LC-MS/MS analysis; type: ADME, organism-based; design: route intraperitoneal, dose 75 mg/kg, time <=12; settings: in vivo; procedure, shortened: as §2
[5] = Toxicity in immunocompromised NU/J mouse xenografted with human PC-3 cells assessed as body weight loss at 75 mg/kg, ip administered once daily for 22 days; type: organism-based; settings: in vivo, 528 h, time 22 day
Procedure, shortened: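 Male NU/J nude mice, 6 weeks old, engrafted with PC-3 cells. Randomized at ~100 mm³ tumors to vehicle (n = 6) or 75 mg/kg IP once daily (n = 7) for 22 days. Body weight compared at study start and end. Unblinded.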

GI50 (PC-3): 800 nM
GI50 (MDA-MB-468): 1000 nM
Cmax [1]: 7 µM
Tmax [2]: 2 h
Activity [3]: 3.7 µM
AUC [4]: 63600 ng·h/mL
Compound: Cc1ncsc1-c1ccc(CNC(=O)[C@@H]2C[C@@H](O)CN2C(=O)[C@@H](NC(=O)CCCCCCCCCCC(=O)N2CCN(CC[C@H](NC(=O)C3(N)CCN(c4ncnc5[nH]ccc45)CC3)c3ccc(Cl)cc3)CC2)C(C)(C)C)cc1
inhibition (BT-474): Active
Activity [5]: Non-Toxic
